Experimental findings from ChEMBL document CHEMBL4400542, “Epidermal Growth Factor Receptor-Targeted Multifunctional Photosensitizers for Bladder Cancer Imaging and Photodynamic Therapy” (J Med Chem, 2019) are described below.

Activity calls are given as the source filed them. The calls are words filed in the database; no cut-off is given here.

The subject of data set [1] is UMUC3. Briefly: Induction of apoptosis in human UM-UC-3 cells assessed as increase in apoptotic cells at 1 uM in presence of light by Annexin V/propidium iodide-stining based flow cytometry. The class given is functional, cell-based.
Data set [2] deals with T-24. Briefly: Induction of apoptosis in human T24 cells assessed as increase in apoptotic cells at 100 nM in presence of light by Annexin V/propidium iodide-stining based flow cytometry. In kind it is functional, cell-based.
Data set [3] has as its system UMUC3. The experiment in a line: Anti-tumor activity against human UM-UC-3 cells xenografted in SCID mouse assessed as tumor necrosis at 0.47 umol/kg, iv in presence of 135 J/cm2 light irradiation at 24 hrs post injection and measured at 72 hrs post light exposure. In kind it is functional, organism-based. (In xenograft studies the graft and the host belong to different species.)

Data set [4] has as its target Epidermal growth factor receptor (Homo sapiens) (UniProt P00533). Briefly: Inhibition of EGFR autophosphorylation at Ty1068 in human UM-UC-3 cells at 1 uM followed by PDT and measured after 24 hrs by Western blot analysis. The class given is cell-based. (In general: A western blot detects proteins with antibodies after separation by electrophoresis.)
Data set [5] is described as follows: Induction of singlet oxygen generation in deaerated toluene at 670 nm assessed as singlet decay life time by femtosecond transient absorption spectroscopy. In kind it is functional.
The test system of data set [6] is T-24. The experiment in a line: Induction of apoptosis in human T24 cells assessed as increase in apoptotic cells at 1 uM in presence of light by Annexin V/propidium iodide-stining based flow cytometry. The class given is functional, cell-based. In general terms: Flow cytometry measures light scatter and fluorescence of single cells or particles in a stream.
Data set [7] deals with UMUC3. Briefly: Anti-tumor activity against human UM-UC-3 cells xenografted in SCID mouse at 0.47 umol/kg, iv in presence of 135 J/cm2 light irradiation at 24 hrs post injection and measured every day till day 60. The class given is functional, organism-based. An outline of the steps:
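UMUC-3 cells implanted in right flank of SCID mice; at 4–5 mm tumors, PS given i.v. at 0.47 µmol/kg. Tumors exposed to 665 nm light, 135 J/cm2 at 75 mW/cm2, 24 h post-injection. Tumor regrowth monitored daily; mice euthanized at >400 mm3; tumor-free status scored at day 60.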

For data set [8], the system named is UMUC3. The experiment in a line: Induction of apoptosis in human UM-UC-3 cells assessed as increase in necrotic cells at 1 uM in presence of light by Annexin V/propidium iodide-stining based flow cytometry. The class given is functional, cell-based.
Data set [9] can be described thus: Induction of singlet oxygen generation in oxygen-saturated toluene solution at 670 nm assessed as decay rate constant of triplet excited state by femtosecond transient absorption spectroscopy. In kind it is functional.
For data set [10], the system named is T-24. The experiment in a line: Induction of apoptosis in human T24 cells assessed as increase in necrotic cells at 1 uM in presence of light by Annexin V/propidium iodide-stining based flow cytometry. In kind it is functional, cell-based.
Data set [11] is described as follows: Induction of singlet oxygen generation assessed as energy transfer from the triplet chlorins to oxygen by femtosecond transient absorption spectroscopy. The class given is functional.
For data set [12], the system named is UMUC3. The experiment in a line: Induction of apoptosis in human UM-UC-3 cells assessed as increase in necrotic cells at 100 nM in presence of light by Annexin V/propidium iodide-stining based flow cytometry. In kind it is functional, cell-based.
Data set [13] has as its target Epidermal growth factor receptor (Homo sapiens) (UniProt P00533). The experiment in a line: Inhibition of EGFR autophosphorylation at Ty1068 in human T24 cells at 1 uM followed by PDT and measured after 24 hrs by Western blot analysis. In kind it is cell-based.
Data set [14] in a line: Induction of singlet oxygen generation in deaerated toluene at 670 nm assessed as rate of singlet decay by femtosecond transient absorption spectroscopy. In kind it is functional.
The nature of data set [15]: Induction of singlet oxygen generation in Ar-saturated toluene solution at 670 nm assessed as decay rate constant of triplet excited state by femtosecond transient absorption spectroscopy. In kind it is functional.
The target of data set [16] is Epidermal growth factor receptor (Homo sapiens) (UniProt P00533). The experiment in a line: Inhibition of EGFR autophosphorylation at Ty1068 in human UM-UC-3 cells at 100 nM followed by PDT and measured after 24 hrs by Western blot analysis. In kind it is cell-based.
Epidermal growth factor receptor (Homo sapiens), sequence (P00533 whole entry): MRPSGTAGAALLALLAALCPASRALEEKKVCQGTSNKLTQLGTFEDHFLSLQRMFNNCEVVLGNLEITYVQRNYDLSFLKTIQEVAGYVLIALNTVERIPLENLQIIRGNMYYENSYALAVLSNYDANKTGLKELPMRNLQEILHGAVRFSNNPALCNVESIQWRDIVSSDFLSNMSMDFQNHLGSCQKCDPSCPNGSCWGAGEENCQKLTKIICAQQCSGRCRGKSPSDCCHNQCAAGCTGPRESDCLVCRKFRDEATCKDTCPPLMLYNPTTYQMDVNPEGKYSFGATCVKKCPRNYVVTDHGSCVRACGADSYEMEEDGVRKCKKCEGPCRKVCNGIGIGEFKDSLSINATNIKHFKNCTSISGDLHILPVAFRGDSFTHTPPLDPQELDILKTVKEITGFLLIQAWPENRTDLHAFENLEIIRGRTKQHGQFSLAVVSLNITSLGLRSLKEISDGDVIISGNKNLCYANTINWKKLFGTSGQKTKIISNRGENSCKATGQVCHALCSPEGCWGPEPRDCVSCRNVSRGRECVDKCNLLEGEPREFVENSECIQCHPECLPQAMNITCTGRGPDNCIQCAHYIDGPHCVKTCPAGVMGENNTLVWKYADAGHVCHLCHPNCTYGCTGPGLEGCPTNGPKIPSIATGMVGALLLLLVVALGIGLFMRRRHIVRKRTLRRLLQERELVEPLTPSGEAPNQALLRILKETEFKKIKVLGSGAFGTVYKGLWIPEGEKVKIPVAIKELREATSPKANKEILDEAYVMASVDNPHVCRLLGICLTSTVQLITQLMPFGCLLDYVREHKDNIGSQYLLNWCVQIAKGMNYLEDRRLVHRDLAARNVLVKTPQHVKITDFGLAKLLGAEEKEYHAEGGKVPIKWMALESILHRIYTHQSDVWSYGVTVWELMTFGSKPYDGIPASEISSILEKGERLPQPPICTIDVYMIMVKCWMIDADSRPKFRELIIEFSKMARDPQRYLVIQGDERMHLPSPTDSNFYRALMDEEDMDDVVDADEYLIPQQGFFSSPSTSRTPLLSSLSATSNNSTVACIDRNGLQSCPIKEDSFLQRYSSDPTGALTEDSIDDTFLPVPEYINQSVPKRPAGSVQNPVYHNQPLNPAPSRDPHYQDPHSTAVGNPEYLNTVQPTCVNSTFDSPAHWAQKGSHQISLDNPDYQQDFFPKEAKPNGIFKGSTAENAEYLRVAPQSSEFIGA
Data set [17] deals with UMUC3. Briefly: Induction of apoptosis in human UM-UC-3 cells assessed as increase in apoptotic cells at 100 nM in presence of light by Annexin V/propidium iodide-stining based flow cytometry. The class given is functional, cell-based.
The nature of data set [18]: Drug uptake in human UM-UC-3 cells xenografted in SCID mouse at 50 uCi, iv measured at 110 min post injection by PET imaging analysis. The following applies: in vivo.

`CCC1=C(C)c2cc3[nH]c(cc4nc(c5c6[nH]c(cc1n2)c(C)c6C(=O)C5)[C@@H](CCC(=O)NCc1cccc(C#Cc2cccc(Nc5ncnc6cc(OCCOC)c(OCCOC)cc56)c2)c1)[C@@H]4C)c(C)c3C(C)OCc1cccc(I)c1` (stereo partly drawn): the outcome in the data set on UMUC3 [1], in the data set on UMUC3 [3], in the data set with T-24 [6], with UMUC3 [7], in the data set with UMUC3 [8] and with T-24 [10] was Active. Besides, the result with UMUC3 [12] and in the data set on UMUC3 [17] was Active. The outcome with T-24 [2] was inactive. Besides, the inhibition result in [4], in [13] and in data set [16] was “Active” in each case. Also, the Time in [5] was found to be 133 pS. Moreover, the K in [9] was found to be 2.07 ×10⁵ /s; in data set [11], 1.03 ×10¹⁰ /M/s; in [14], 7.5 ×10⁹ /s; in [15] it was 9.8 ×10⁴ /s.
As for `OC[C@H]1OC(O)[C@H]([18F])[C@@H](O)[C@@H]1O` (stereo partly drawn) [FLUDEOXYGLUCOSE F 18], the Drug uptake result in data set [18] is reported as “Not Active”.
